# Shown are actives, neighbours in structure and some others; about 1% of the full set was active somewhere.
# FXIIa inh – inhibitors of human coagulation factor XIIa; inhibition, % at 5 µM; purified FXIIa, Boc-QGR-AMC fluorogenic substrate, 2 h; 220,000 compounds, 0.3% hits; P00748; in the data active means inhibition above about 40%;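 further: 0% = enzyme with no compound and 100% = blank without enzyme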
# FXIa inh – factor XIa (human) inhibition | 220,000 compounds, 0.14% hits | inhibition, % at 5 µM | AID 798 | purified FXIa, Boc-Glu-Ala-Arg-AMC fluorogenic substrate;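 active means inhibition of at least 40%; inactive means inhibition below 40%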;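 further: fluorescence of freed AMC excited at 355 nm; 0% = enzyme without compound and 100% = no enzyme blank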
# thrombin 1536 – inhibitors of human thrombin. inhibition, % at 5 µM. alpha-thrombin, Boc-VPR-AMC fluorogenic substrate cleavage. 220,000 compounds, 0.26% hits;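 active means inhibition at or above 40%; inactive means inhibition below 40%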;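 further: 0% = enzyme with no compound and 100% = wells without enzyme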
#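 Test system: human alpha-thrombin protein / Dosing: one concentration per compound, 5 µM, with 0.2% DMSO / Medium: pH 7.5 Tris-saline with Tween 20 / Benchmarks: no-compound enzyme wells and no-enzyme blanks / Read-out basis: percent inhibition of thrombin substrate cleavage / Timing: reaction at room temperature / Measured by: fluorescence, ex 355 nm, em 460 nm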
# hK5 inh – kallikrein 5 (human) inhibition; AID 873; inhibition, % at 5 µM; 210,000 compounds, 0.59% hits; recombinant hK5, fluorogenic AMC substrate cleavage;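 active means inhibition of 40% or more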;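 further: 0% = enzyme controls without compound and 100% = no-enzyme blanks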
# Target sequence (Q9Y337 67-293 limits assumed): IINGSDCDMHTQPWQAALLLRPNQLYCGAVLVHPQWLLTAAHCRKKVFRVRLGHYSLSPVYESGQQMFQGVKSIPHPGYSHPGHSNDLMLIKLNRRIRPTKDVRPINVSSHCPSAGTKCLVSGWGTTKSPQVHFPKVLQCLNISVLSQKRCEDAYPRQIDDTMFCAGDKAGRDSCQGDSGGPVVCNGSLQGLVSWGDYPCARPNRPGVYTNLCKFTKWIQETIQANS
# An asterisk follows results filed as active; · = no result shown.
SMILES,FXIIa inh,FXIa inh,thrombin 1536,hK5 inh
COc1ccccc1-n1c2c(cc(C(=O)N3CCC(C)CC3)c1=O)C(=O)CC(C)(C)C2,37.9,17.4,10.3,52.3*
O=C(c1ccccc1)c1coc2ccc(O)c(CN3CCOCC3)c12,6.4,-13.5,-3.7,-26.3
COC(C[C@H](O)C[C@@H](O)[C@@H](C)OCc1ccccc1)OC,2.5,-3.8,-2.4,-2.5
O=C(NCc1ccco1)c1c2c(nc3ccccc13)CCC2,47.6*,25.8,1.1,13.8
COc1cccc(NC(C)(C)c2nnnn2-c2c(C)cccc2C)c1,66.1*,43.8*,1.4,28.7
CCOC(=O)CNC(=O)Cc1ccc(OC)cc1,42.7*,19.2,11.8,25.4
COCCSc1nnc(NC(=O)c2ccc([N+](=O)[O-])cc2)s1,10.4,-0.3,-3.6,-1.6
COc1ccc2c(c1)C(c1ccc(N3CCOCC3)cc1)=NNC(c1cccnc1)=N2,13.1,7.2,28.2,93.8*
O=C(COc1ccc([N+](=O)[O-])cc1)NN=C1CCCC1,-5.5,4.8,29.4,55.1*
COc1ccc(O[C@H]2C=C[C@@H](c3ccccc3)O[C@@H]2CO/N=C(\C)CCN2CCCCc3nc(C)c(C)cc32)cc1,13.9,6.6,1.8,-1.3
CC(C)(C)c1ccc(OCc2ccc(C(=O)NCc3cccnc3)o2)cc1,4.4,-3.2,5.0,-15.2
O=C(Cn1cc2c(n1)CCCC2)NCc1ccccn1,15.6,11.8,17.6,44.9*
O=C(N/N=C/c1ccccn1)c1cccc(S(=O)(=O)N2CCCC2)c1,10.9,1.2,2.6,-24.0
CCOC(=O)CNC(=O)Cn1cnc2c(nnn2-c2ccc(C)cc2)c1=O,10.6,-0.7,2.7,0.8
O=C(Nc1ccc2c(c1)OCO2)c1n[nH]c(=O)c2ccccc12,14.2,2.1,-0.8,31.9
Brc1ccc(C2=Nn3c(nnc3-c3n[nH]c4c3CCC4)SC2)cc1,11.4,7.2,20.0,-5.4
Cc1ccc(S(=O)(=O)NC2(C(F)(F)F)NC(=O)N(C)C2=O)cc1 (stereo not given),21.6,7.2,13.8,67.4*
CCCOc1cccc(OCCSc2nc(C)cc(=O)[nH]2)c1,-1.2,-8.4,-2.2,-12.7
CSCC(CO)NS(=O)(=O)c1ccc(C)cc1 (stereo not given),10.0,3.4,-0.8,2.6
O=C(c1cccs1)n1nc(-c2ccccc2)nc1NCc1ccco1,3.0,-3.8,9.8,2.0
Cc1cccc(NC(=O)CSc2nc(C)c(Cc3ccccc3)c(=O)[nH]2)c1C,7.9,0.5,0.2,·
COc1ccc(N2C(N)=C(C#N)C(c3cccnc3)C3=C2CC(C)(C)CC3=O)cc1 (stereo not given),22.8,9.6,20.1,51.2*
COc1ccc(C(=O)c2coc3ccc(O)c(CN4CCCCC4)c23)cc1,9.9,4.3,13.5,47.9*
O=C(c1ccc(N2CCCC2=O)cc1)N1CCCCCC1,57.4*,31.8,-6.8,-12.2
COc1ccc(C2C(C#N)=C(N)N(c3cccnc3)C3=C2C(=O)CC(C)(C)C3)cc1OC (stereo not given),18.7,13.8,2.4,-1.3
SMILES,FXIIa inh,FXIa inh,thrombin 1536,hK5 inh
CC(C)(C)C(=O)N1NC(=Nc2ccccc2)SC1(C)C,40.4*,30.8,6.2,33.7
CC(C)=NNC(=O)C1=NNC(=O)C1,9.1,-1.4,-1.6,-0.6
CCC(C)NC(=O)Nc1ccc(F)c(Cl)c1 (stereo not given),5.9,-5.6,-1.1,-1.8
NNC(=O)c1cccc(Cn2cc(Br)c([N+](=O)[O-])n2)c1,5.7,0.8,-1.9,1.0
COc1ccc(-c2ncccc2OC(=O)C23CC4CC(CC(C4)C2)C3)cc1,-0.5,2.8,17.8,60.2*
CSc1ccc(NC(=O)Nc2cccn(Cc3ccccc3)c2=O)cc1,3.2,-4.3,-11.4,66.1*
CCN(CC)Cc1ccccc1Sc1ccccc1,4.5,7.7,44.3*,43.7*
CCOc1ccc(N(CC(=O)Nc2cccc(F)c2)S(=O)(=O)c2c(C)noc2C)cc1,44.9*,11.4,23.2,41.9*
CCC(=O)n1nc(-c2ccc(Cl)cc2)nc1NCc1ccccc1,13.6,4.2,70.5*,-8.6
COc1ccc(C(=O)c2cnc3cc4c(cc3c2C)OCO4)cc1,0.3,9.3,34.4,74.1*
Cc1ccc(NNC(=O)c2ccc(Cl)cc2)nn1,5.9,-4.2,0.9,-7.0
CN1CCN(S(=O)(=O)Cc2ccc(Cl)cc2)CC1,34.9,41.3*,29.8,69.6*
COc1ccccc1NC(=O)N1CCCC1C(=O)NC1CCCCC1 (stereo not given),14.7,11.0,53.6*,22.4
O=C(COC(=O)CNC(=O)c1ccccc1)Nc1ccc(F)c([N+](=O)[O-])c1,7.4,-4.7,-2.5,-3.9
Cc1ccc(C)c(C2=CSC3=NS(=O)(=O)CCN23)c1,-5.6,6.0,-18.8,6.1
Cc1nn(CC(=O)c2ccc(Cl)s2)c(C)c1[N+](=O)[O-],28.1,42.9*,11.9,24.3
O=C(NCCCCc1ccccc1)c1ccc(Br)o1,12.2,3.8,-3.1,-0.1
COc1ccc(-c2n[nH]c(=S)n2-c2ccc3c(c2)OCCO3)cc1,-0.6,-2.9,-2.1,1.8
CC12COC3(C(=O)Nc4nccs4)CC1CCC32C (stereo not given),13.7,0.7,12.3,71.8*
Fc1ccc(Oc2cnc3ccccc3n2)cc1,10.0,-1.5,95.3*,2.7
Cc1cc(-c2ccn[nH]2)c(C)s1,11.5,0.8,-4.8,·
COc1ccc(N(CC(=O)Nc2ccc3c(c2)OCCO3)S(=O)(=O)c2c(C)nn(C)c2C)cc1,45.7*,20.9,26.5,31.0
COC(Cn1c(C)c(C(C)=O)c(C(C)=O)c1C)OC,48.2*,24.4,1.8,1.4
Cc1[nH]c(=O)[nH]c(=O)c1/C=N/NC(=O)[C@@H](N)CC(C)C,45.1*,30.6,3.3,21.2
CC(C)C(=O)NC(=S)Nc1ccc(S(=O)(=O)Nc2ccccc2)cc1,-0.8,3.5,22.8,43.1*
SMILES,FXIIa inh,FXIa inh,thrombin 1536,hK5 inh
O=S(=O)(Cc1ccc(Cl)cc1)N1CCN(Cc2ccccc2)CC1,9.2,-3.0,0.9,-1.5
O=C(Nc1ccccc1Cl)C1CC(=O)N(c2ccccc2)C1 (stereo not given),40.6*,15.8,4.9,25.4
CC1=CC2=C(OC1N(C)C)c1cccc3cccc(c13)C2=O (stereo not given),24.1,8.6,27.3,50.2*
CN(C)S(=O)(=O)c1cc(NC(=O)c2cc(=O)[nH]c3ccccc23)ccc1Cl,4.0,-2.6,-7.8,-2.7
O=C(OCc1ccccc1)/C(=C/c1cccc2ccccc12)NC(=O)c1ccccc1,17.6,18.2,13.8,46.7*
COc1cc(OC)cc(C(=O)NNC(=O)c2ccccc2Br)c1,0.9,-4.0,88.6*,30.5
Cc1cc(C)n2nc(SCC(=O)Nc3ccc(F)cc3)nc2n1,41.5*,17.4,-4.5,-17.4
O=C(O)CN1C(=O)/C(=C/c2ccc(N3CCCCC3)o2)SC1=S,72.2*,22.9,8.2,45.1*
Cc1ccc(-c2cc(C(=O)Nc3ccc(S(=O)(=O)Nc4onc(C)c4C)cc3)c3ccccc3n2)cc1,2.5,-1.6,-10.7,-4.3
CCOC(=O)c1ccc(NC(=O)COc2ccccc2CNC2CCCC2)cc1,4.7,-3.8,-3.7,0.7
O=C(C1CCCN(S(=O)(=O)c2cccc3nsnc23)C1)N1CCCCCC1 (stereo not given),5.8,-3.1,-2.3,·
